Screens as filed in PubChem BioAssay.
Insulin prom act: activators of insulin promoter-driven GFP, primary screen, imaging, TRM-6 cells (human fetal islet line), eGFP reporter, cell count; plate-scaled: unstimulated 0, stimulated control 100; activation, % at 2 µM; 130,000 compounds, 0.81% hits; AID 1296, 2008;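 active means activation at 2 µM above a set limit, confirmed on inspection of the cell images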;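 further: share of cells whose green reporter signal exceeds an intensity cutoff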
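Assay system: TRM-6 insulin promoter–eGFP reporter cells / Input: 1,000 cells per well / Medium: Low-glucose (5.5 mM) medium with tamoxifen / Also added: tamoxifen inducer, 0.75 µM, in seeding medium / Timing: overnight tamoxifen, then two-day compound incubation at 37 °C / Signal: automated fluorescence imaging of paraformaldehyde-fixed, Hoechst-counterstained cells, green channel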
Starred values were filed as active, the others as inactive; [ ] = another dose, or the depositor's remark. This is one part of a sample in which hits are shown more often than they occur.

SMILES	Insulin prom act
Cc1ccccc1N1CCN(C(=O)CN2C(=O)c3ccccc3C2=O)CC1	0
CCn1c(SCC(=O)N2CCN(c3ccccc3)CC2)nnc1-c1ccncc1	6
Fc1ccc(-c2nc3nc4ccccc4nc3n2Cc2ccco2)cc1	-8
Clc1ccccc1Nc1nc(-c2cccnc2)cs1	358*
Cc1ccc(OP(=O)(Nc2c(C)n(C)n(-c3ccccc3)c2=O)Oc2ccc(C)cc2)cc1	0
CCC(=O)Nc1ccnc(-c2cccnc2)n1	0
CC(=O)Nc1ccc(NC(=O)COC(=O)CCc2nc3ccccc3s2)cc1	0
Cc1ccsc1C=C1C(=O)c2ccccc2C1=O	312*
Cc1c(-c2nnc(SCC(=O)O)n2-c2ccccc2Br)nnn1-c1ccccc1	0
Cc1ccc(C(=O)NCCCN2CCOCC2)o1	7
O=C(NC1CCCc2ccccc21)C1CCN(c2nnc(-n3cccc3)s2)CC1 (stereo unspecified)	186*
CC1(C)COC(c2coc3ccccc3c2=O)OC1	-100
Cc1ccc(NC(=O)c2cccc(S(=O)(=O)N(C)c3ccccc3)c2)cc1S(=O)(=O)N1CCOCC1	3
Cc1ccc(CNC(=O)CSc2nc3ccsc3c(=O)n2NC(=O)c2ccccc2)cc1	5
O=C(CSc1nc2ccccc2c(=O)n1Cc1ccc(Cl)cc1)NCc1cccs1	-7
Cn1c(=O)c(NCCc2ccccc2)c2c3c(cccc31)C(=O)c1ccccc1-2	170*[may fluoresce]
COCCN(Cc1cc2cc(C)ccc2nc1Cl)C(=O)Nc1ccccc1OC	133
O=C(Nc1ccc(Cl)cc1)OCCn1nnnc1C(c1ccccc1)N1CCOCC1 (stereo unspecified)	89*
CC1CCCCC1NC(=O)/C(C#N)=C/c1ccccc1F (stereo unspecified)	-7
Cn1c(Cc2ccccc2)nnc1SCc1ccc(C(=O)O)cc1	-75
Cc1ccc(C(=O)NC(=S)Nc2ccccc2N2CCCC2)cc1[N+](=O)[O-]	0
Nc1c(-c2cccc([N+](=O)[O-])c2)nc2ccccn12	-69
CCOc1cc(S(=O)(=O)N2CCOCC2)ccc1F	-81
Cc1[nH]c2ccccc2c1CCN(Cc1cccnc1)C(=S)Nc1ccc(F)cc1	0
CCOC(=O)c1ccc(Oc2c(C)oc3cc(OS(C)(=O)=O)ccc3c2=O)cc1	-7
SMILES	Insulin prom act
Cc1nn(-c2ccccc2)cc1C(=S)Nc1ccccc1	-7
CCn1c(=O)cc(OCC(=O)Nc2cc(C)ccn2)c2ccccc21	6
Cc1ccccc1-c1cc(C(=O)Nc2sc(C(=O)OC(C)C)c(C)c2C#N)c2ccccc2n1	0
CN(C)C(=O)C1C2NC(=S)N(c3cccc(Cl)c3)C1(C)Oc1ccc(Cl)cc12 (stereo unspecified)	7
COC(=O)\C(C(C)=O)=C(/C=C/C=C/C=C/N(C)C)N(C)C	2
O=C(NCCCN1CCCC1=O)c1ccc2c(=O)n(-c3ccccc3F)c(=S)[nH]c2c1	-7
O=C(Nc1nccs1)c1cccc(NC(=O)c2ccco2)c1	-93
Cc1nnc(NC(=O)CSc2ncnc3c2cnn3-c2ccccc2C)s1	147*
CCOC(=O)c1c(NC(=O)Cc2cccs2)sc(C(=O)NC2CCCC2)c1C	3
COc1ccc(N(C(=O)c2ccco2)S(=O)(=O)c2ccc(F)cc2)cc1	456*
O=C(NCc1ccccc1)c1ccco1	-10
Cc1ccnc(N(C(=O)c2cccs2)C(=O)c2cccs2)c1	84*
O=C(COC(=O)CCc1ccc(S(=O)(=O)N2CCOCC2)cc1)NCc1ccccc1	154
CSCCC(NC(=O)CCN1C(=O)c2ccccc2C1=O)C(=O)O (stereo unspecified)	6
Cc1cccc(NS(=O)(=O)c2ccc3c(c2)OCCO3)c1	-7
CCOc1ccc(C=NC23CN4CN(CN(C4)C2)C3)cc1	191*
O=C(CCCN1C(=O)CCC1=O)Nc1ccc2c(c1)OCCO2	118
CCNC(=O)NC(=O)C(C)OC(=O)C1CCN(S(=O)(=O)c2ccc(C)c(C)c2)CC1 (stereo unspecified)	108
COC(=O)C1=C(C)NC(=S)NC1c1ccc(-c2ccccc2C(=O)OC)o1 (stereo unspecified)	429*
CCC(CC)c1nnc(NC(=O)c2c(C)nn(Cc3ccccc3Cl)c2C)s1	-3
CC(C)C(NC(=O)C12CC3CC(CC(C3)C1)C2)C(=O)N/N=C/C1=C(N2CCOCC2)C(=C\c2ccc([N+](=O)[O-])cc2)/CC1 (stereo unspecified)	176
N#Cc1c(N2CCN(C(=O)c3ccco3)CC2)nc(-c2ccccc2)c2c1CCCC2	-71
CCN(CC)C(=O)CSc1nnc(-c2ccco2)o1	500*
O=C(O)CC(NC(=O)c1ccc2c(c1)OCO2)c1cccc([N+](=O)[O-])c1 (stereo unspecified)	464*
Cc1ccc2c(c1)C=CC(C)(C)S2(=O)=O	-3
SMILES	Insulin prom act
CCn1c(COc2ccc(=O)n(-c3ccccc3)n2)nnc1SC	118
CCN(CC)CCn1c2ccccc2c2cnc(N)c(C#N)c21	-3
O=C(NCC1CCCO1)NC1CCCCC1 (stereo unspecified)	-7
NC(=O)CSc1nnc(COc2ccccc2)n1CCc1ccccc1	-6
COc1ccc(CNC(=O)CN2C(=O)C3C4C=CC(C4)C3C2=O)cc1 (stereo unspecified)	7
Cc1ccc(S(=O)(=O)Nc2ccccc2C(=O)Nc2nc(-c3ccc(F)cc3)cs2)cc1	-5
O=C(COC(=O)c1cccnc1Cl)c1ccccc1	8
NS(=O)(=O)c1cccnc1Nc1c(Cl)cccc1Cl	-7
O/N=C/c1cccnc1Sc1ccccc1	0
CC(c1n[nH]c(=S)n1-c1ccc(F)cc1)N1CCCCC1 (stereo unspecified)	2
Cc1nnc(SCC(=O)N2c3ccccc3C(C)(c3ccccc3)CC2(C)C)s1 (stereo unspecified)	7
CSc1ccc(S(=O)(=O)Nc2c(C)cccc2C)cc1	-91
Cc1cc(C)n(CC(O)CN2c3ccccc3Sc3ccccc32)n1 (stereo unspecified)	209*
Fc1ccc(C2c3[nH]c4ccccc4c3CCN2Cc2cccn2-c2ncccn2)cc1 (stereo unspecified)	-7
CC(=O)N(c1ccc2oc(=O)sc2c1)S(=O)(=O)c1cccs1	0
COC(=O)CNC(c1ccccc1Cl)c1cc(Br)ccc1NS(=O)(=O)c1ccc(C)cc1 (stereo unspecified)	-8
S=C(c1ccc(-c2ccc(Cl)cc2)o1)N1CCCCC1	7
Cc1cccc(-c2cc(C(=O)Nc3ccc4c(c3)OCCO4)c3ccccc3n2)c1	-3
C/C(=N\NC(=O)c1nn(C)c(C)c1Br)c1cccc(NC(=O)c2ccoc2C)c1	8
Cc1ccccc1N1C(=O)CN(Cc2sccc2C)C1=S	84*
